Assay results: ChEMBL document CHEMBL1125245, “Quinolone antibacterials: preparation and activity of bridged bicyclic analogues of the C7-piperazine” (J Med Chem, 1991)

How the values were obtained:
Escherichia coli [1] = experiment: In vivo protection against gram-negative Escherichia coli vogel in mouse after oral administration.; conditions: read-out: PD50
Escherichia coli [2] = experiment: In vivo protection against gram-negative Escherichia coli vogel in mouse after subcutaneous administration; conditions: sc, read-out: PD50
[3] = Compound evaluated in vitro against five gram-positive bacterial strains and geometric means of the minimum inhibitory concentrations (MIC) reported.; type: functional; set-up: unit not given here
Method in brief: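 Geometric mean MIC across five Gram-positive strains, taken as antilog of the averaged log MIC values.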

DNA gyrase = DNA gyrase (Escherichia coli, UniProt P0AES4+P0AES6); experiment: Compound evaluated in vitro for the ability to inhibit gyrase.; type: protein-complex assay; conditions: read-out: I50 (converted)
Method in brief: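 DNA gyrase isolated from Escherichia coli H560 cells; inhibition given as I50.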

[4] = Compound evaluated in vitro against five gram-negative bacterial strains and geometric means of the minimum inhibitory concentrations (MIC) reported.; type: functional; set-up: unit not given here
Method in brief: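 Geometric mean MIC across five Gram-negative strains (E. coli H560, E. coli Vogel, Enterobacter cloacae MA 2646, Klebsiella pneumoniae MGH-2, Proteus rettgeri M1771). Mean taken as antilog of the averaged log MIC values.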

Streptococcus pneumoniae [5] = experiment: In vivo protection against gram-positive Streptococcus pneumonia (SV-1) in mouse after oral administration.; type: functional; conditions: read-out: PD50
Streptococcus pneumoniae [6] = experiment: In vivo protection against gram-positive Streptococcus pneumonia (SV-1) in mouse after subcutaneous administration; type: functional; conditions: sc, read-out: PD50

SMILES	ED50 (Escherichia coli [1])	ED50 (Escherichia coli [2])	MIC [3]	IC50 (DNA gyrase)	MIC [4]	ED50 (Streptococcus pneumoniae [5])	ED50 (Streptococcus pneumoniae [6])
CN1CC2CCC1CN2c1nc2c(cc1F)c(=O)c(C(=O)O)cn2C1CC1 (stereo not given)	1.4 mg/kg	1.1 mg/kg	0.26	14.8 µM	0.1	–	–
N[C@H]1C[C@H]2CC[C@@H](C1)N2c1cc2c(cc1F)c(=O)c(C(=O)O)cn2C1CC1	9.5 mg/kg	2 mg/kg	0.23	8.08 µM	0.15	–	–
CCN[C@H]1C[C@H]2CC[C@@H](C1)N2c1nc2c(cc1F)c(=O)c(C(=O)O)cn2C1CC1	2.8 mg/kg	2.8 mg/kg	0.26	15.7 µM	0.46	23 mg/kg	16 mg/kg
Br.Nc1c(F)c(N2C[C@@H]3CC2CN3)c(F)c2c1c(=O)c(C(=O)O)cn2C1CC1	6.1 mg/kg	1.1 mg/kg	0.25	–	0.07	–	–
Br.O=C(O)c1cn(C2CC2)c2cc(N3C[C@@H]4CC3CN4)c(F)cc2c1=O	1.9 mg/kg	0.2 mg/kg	0.3	4.48 µM	0.04	> 100 mg/kg	12.5 mg/kg
CCN[C@H]1C[C@H]2CC[C@@H](C1)N2c1cc2c(cc1F)c(=O)c(C(=O)O)cn2C1CC1.F	–	–	1.81	41.7 µM	2.76	–	–
O=C(O)c1cn(C2CC2)c2nc(N3CC4CCC3CN4)c(F)cc2c1=O (stereo not given)	1.7 mg/kg	0.7 mg/kg	0.11	17.6 µM	0.13	> 100 mg/kg	15.1 mg/kg
Nc1c(F)c(N2CCNCC2)c(F)c2c1c(=O)c(C(=O)O)cn2C1CC1	0.8 mg/kg	0.2 mg/kg	0.05	–	0.02	31 mg/kg	23 mg/kg
O=C(O)c1cn(C2CC2)c2cc(N3C[C@H]4CC3CN4)c(F)cc2c1=O	5.5 mg/kg	0.6 mg/kg	0.79	8.15 µM	0.1	> 100 mg/kg	51 mg/kg
O=C(O)c1cn(C2CC2)c2c(F)c(N3CC4CCCC3CN4)c(F)cc2c1=O (stereo not given)	2.9 mg/kg	1.1 mg/kg	0.15	7.45 µM	0.15	48.5 mg/kg	11.9 mg/kg
O=C(O)c1cn(C2CC2)c2cc(N3CCNCC3)c(F)cc2c1=O [CIPROFLOXACIN]	1.2 mg/kg	0.3 mg/kg	0.91	–	0.06	> 100 mg/kg	29 mg/kg
Nc1c(F)c(N2CC3CCCC2CN3)c(F)c2c1c(=O)c(C(=O)O)cn2C1CC1 (stereo not given)	4.8 mg/kg	0.7 mg/kg	0.03	2.23 µM	0.04	35 mg/kg	6.3 mg/kg
O=C(O)c1cn(C2CC2)c2c(F)c(N3C[C@H]4CC3CN4)c(F)cc2c1=O	1.7 mg/kg	0.4 mg/kg	0.53	7.75 µM	0.07	> 100 mg/kg	18.5 mg/kg
O=C(O)c1cn(C2CC2)c2nc(N3C[C@H]4CC3CN4)c(F)cc2c1=O	53 mg/kg	37 mg/kg	0.46	18.3 µM	0.08	–	–
O=C(O)c1cn(C2CC2)c2nc(N3CCN4CCC3C4)c(F)cc2c1=O (stereo not given)	0.5 mg/kg	0.3 mg/kg	0.46	38.5 µM	0.11	32 mg/kg	20 mg/kg
Cl.N[C@@H]1C[C@H]2CC[C@@H](C1)N2c1nc2c(cc1F)c(=O)c(C(=O)O)cn2C1CC1	2.1 mg/kg	1.1 mg/kg	0.46	42.8 µM	0.25	29 mg/kg	21 mg/kg
CCN[C@@H]1C[C@H]2CC[C@@H](C1)N2c1c(F)cc2c(=O)c(C(=O)O)cn(C3CC3)c2c1F	5.8 mg/kg	3 mg/kg	0.17	9.1 µM	0.61	–	–
O=C(O)c1cn(C2CC2)c2c(F)c(N3CCNCC3)c(F)cc2c1=O	0.5 mg/kg	0.3 mg/kg	0.4	–	0.04	59 mg/kg	29 mg/kg
CCN[C@H]1C[C@H]2CC[C@@H](C1)N2c1c(F)cc2c(=O)c(C(=O)O)cn(C3CC3)c2c1F	> 12.5 mg/kg	6.5 mg/kg	0.46	15.1 µM	0.6	–	–
Cl.N[C@H]1C[C@H]2CC[C@@H](C1)N2c1nc2c(cc1F)c(=O)c(C(=O)O)cn2C1CC1	71 mg/kg	6 mg/kg	0.4	18.3 µM	0.79	–	–

SMILES	ED50 (Escherichia coli [1])	ED50 (Escherichia coli [2])	MIC [3]	IC50 (DNA gyrase)	MIC [4]	ED50 (Streptococcus pneumoniae [5])	ED50 (Streptococcus pneumoniae [6])
Cl.O=C(O)c1cn(C2CC2)c2nc(N3CC4CCCC3CN4)c(F)cc2c1=O (stereo not given)	2.3 mg/kg	0.8 mg/kg	0.09	7.34 µM	0.08	25 mg/kg	18 mg/kg
O=C(O)c1cn(C2CC2)c2nc(N3CCNCC3)c(F)cc2c1=O	0.7 mg/kg	0.4 mg/kg	1.21	150 µM	0.06	–	–
CCN[C@@H]1C[C@H]2CC[C@@H](C1)N2c1nc2c(cc1F)c(=O)c(C(=O)O)cn2C1CC1	21 mg/kg	9.1 mg/kg	0.53	15.7 µM	0.6	–	–
CN1CC2C[C@@H]1CN2c1nc2c(cc1F)c(=O)c(C(=O)O)cn2C1CC1.Cl	0.5 mg/kg	0.3 mg/kg	0.35	9.62 µM	0.08	23 mg/kg	25 mg/kg
NC1CCN(c2cc3c(cc2F)c(=O)c(C(=O)O)cn3C2CC2)CC1	15 mg/kg	1.4 mg/kg	0.17	2.32 µM	0.17	–	–
O=C(O)c1cn(C2CC2)c2c(F)c(N3CC4CCC3CN4)c(F)cc2c1=O (stereo not given)	2.9 mg/kg	1.3 mg/kg	0.3	16.8 µM	0.09	–	–
NC1CCN(c2c(F)cc3c(=O)c(C(=O)O)cn(C4CC4)c3c2F)CC1	4.7 mg/kg	1.4 mg/kg	0.08	< 1.38 µM	0.2	–	–
CN1CC2C[C@@H]1CN2c1c(F)cc2c(=O)c(C(=O)O)cn(C3CC3)c2c1F.Cl	0.9 mg/kg	0.5 mg/kg	0.17	7.28 µM	0.09	13 mg/kg	14 mg/kg
Cl.N[C@@H]1C[C@H]2CC[C@@H](C1)N2c1c(F)cc2c(=O)c(C(=O)O)cn(C3CC3)c2c1F	21 mg/kg	4 mg/kg	0.11	8.92 µM	0.26	–	–
CCN[C@@H]1C[C@H]2CC[C@@H](C1)N2c1cc2c(cc1F)c(=O)c(C(=O)O)cn2C1CC1	5.7 mg/kg	2.3 mg/kg	0.26	15.8 µM	0.8	35 mg/kg	23 mg/kg
N[C@H]1C[C@H]2CC[C@@H](C1)N2c1c(F)cc2c(=O)c(C(=O)O)cn(C3CC3)c2c1F	1.8 mg/kg	0.75 mg/kg	0.03	9.76 µM	0.05	8.5 mg/kg	3.1 mg/kg
CN1CC2CCC1CN2c1c(F)cc2c(=O)c(C(=O)O)cn(C3CC3)c2c1F (stereo not given)	< 1.6 mg/kg	< 1.6 mg/kg	0.15	16.2 µM	0.13	–	–
Nc1c(F)c(N2CC3CCC2CN3)c(F)c2c1c(=O)c(C(=O)O)cn2C1CC1 (stereo not given)	3.6 mg/kg	0.7 mg/kg	0.06	14.1 µM	0.06	–	–
O=C(O)c1cn(C2CC2)c2cc(N3CCN4CCC3C4)c(F)cc2c1=O (stereo not given)	1 mg/kg	0.3 mg/kg	0.09	8.39 µM	0.03	35 mg/kg	11 mg/kg
O=C(O)c1cn(C2CC2)c2cc(N3CC4CCCC3CN4)c(F)cc2c1=O (stereo not given)	5.7 mg/kg	1.6 mg/kg	0.06	4.85 µM	0.08	> 100 mg/kg	6.6 mg/kg
Nc1c(F)c(N2CCN3CCC2C3)c(F)c2c1c(=O)c(C(=O)O)cn2C1CC1 (stereo not given)	0.6 mg/kg	0.2 mg/kg	0.08	14.1 µM	0.03	–	–
NC1CCN(c2nc3c(cc2F)c(=O)c(C(=O)O)cn3C2CC2)CC1	4.6 mg/kg	0.8 mg/kg	0.23	8.66 µM	0.11	–	–
Nc1c(F)c(N2C[C@H]3CC2CN3)c(F)c2c1c(=O)c(C(=O)O)cn2C1CC1	5 mg/kg	1 mg/kg	0.09	36.7 µM	0.04	> 100 mg/kg	13 mg/kg
Cl.O=C(O)c1cn(C2CC2)c2nc(N3C[C@@H]4CC3CN4)c(F)cc2c1=O	2.2 mg/kg	1.6 mg/kg	0.26	–	0.03	–	–
O=C(O)c1cn(C2CC2)c2c(F)c(N3CCN4CCC3C4)c(F)cc2c1=O (stereo not given)	0.5 mg/kg	0.2 mg/kg	0.15	7.73 µM	0.04	32 mg/kg	11 mg/kg
